# Assay results from ChEMBL document CHEMBL4715736, “Identification of anticancer agents based on the thieno[2,3-b]pyridine and 1H-pyrazole molecular scaffolds” (2016).
# Legend:
# Format in all cases: functional
# HOP-62 = experiment: Growth inhibition of human HOP-62 cells assessed as cell growth at 1 uM incubated for 48 hrs by sulforhodamine B assay relative to control; details: read-out: Activity
# MOLT-4 [1] = experiment: Growth inhibition of human MOLT-4 cells assessed as cell growth at 0.1 uM incubated for 48 hrs by sulforhodamine B assay relative to control; details: read-out: Activity
# IGROV-1 [2] = experiment: Growth inhibition of human IGROV-1 cells assessed as cell growth at 1 uM incubated for 48 hrs by sulforhodamine B assay relative to control; details: read-out: Activity
# MDA-MB-435 [3] = experiment: Growth inhibition of human MDA-MB-435 cells assessed as cell growth at 1 uM incubated for 48 hrs by sulforhodamine B assay relative to control; details: read-out: Activity
# SW-620 = experiment: Growth inhibition of human SW-620 cells assessed as cell growth at 0.01 uM incubated for 48 hrs by sulforhodamine B assay relative to control; details: read-out: Activity
# HCT-15 = experiment: Growth inhibition of human HCT-15 cells assessed as cell growth at 0.01 uM incubated for 48 hrs by sulforhodamine B assay relative to control; details: read-out: Activity
# M14 [4] = experiment: Growth inhibition of human M14 cells assessed as cell growth at 1 uM incubated for 48 hrs by sulforhodamine B assay relative to control; details: read-out: Activity
# OVCAR-4 = experiment: Growth inhibition of human OVCAR-4 cells assessed as cell growth at 0.1 uM incubated for 48 hrs by sulforhodamine B assay relative to control; details: read-out: Activity
# IGROV-1 [5] = experiment: Growth inhibition of human IGROV-1 cells assessed as cell growth at 0.1 uM incubated for 48 hrs by sulforhodamine B assay relative to control; details: read-out: Activity
# SR [6] = experiment: Growth inhibition of human SR cells assessed as cell growth at 100 uM incubated for 48 hrs by sulforhodamine B assay relative to control; details: read-out: Activity
# MDA-MB-435 [7] = experiment: Growth inhibition of human MDA-MB-435 cells assessed as cell growth at 100 uM incubated for 48 hrs by sulforhodamine B assay relative to control; details: read-out: Activity
# RPMI-8226 [8] = experiment: Growth inhibition of human RPMI-8226 cells assessed as cell growth at 0.01 uM incubated for 48 hrs by sulforhodamine B assay relative to control; details: read-out: Activity
# NCI-H522 = experiment: Growth inhibition of human NCI-H522 cells assessed as cell growth at 0.1 uM incubated for 48 hrs by sulforhodamine B assay relative to control; details: read-out: Activity
# CAKI-1 = experiment: Growth inhibition of human CAKI-1 cells assessed as cell growth at 0.01 uM incubated for 48 hrs by sulforhodamine B assay relative to control; details: read-out: Activity
# Summary of the method: (§1)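 NCI Developmental Therapeutics Program NCI60 panel. Compounds that were active in the 10 µM one-dose screen went on to dose–response testing. Growth at each concentration is expressed relative to untreated control (100%). GI50 (concentration giving 50% of maximal inhibition of proliferation) and TGI (concentration giving total growth inhibition) were derived from the curves.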
# SN12C = experiment: Growth inhibition of human SN12C cells assessed as cell growth at 0.01 uM incubated for 48 hrs by sulforhodamine B assay relative to control; details: read-out: Activity
# U-251 = experiment: Growth inhibition of human U-251 cells incubated for 48 hrs by sulforhodamine B assay
# Summary of the method: (§2)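 NCI DTP 60-line human tumour panel. Dose-response curves were run only for ligands active in the initial 10 µM screen. GI50 (concentration giving 50% of maximal inhibition of proliferation) and TGI (concentration giving total growth inhibition) were derived from these curves.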
# OVCAR-8 [9] = experiment: Growth inhibition of human OVCAR-8 cells assessed as cell growth at 0.01 uM incubated for 48 hrs by sulforhodamine B assay relative to control; details: read-out: Activity
# RXF 393 = experiment: Growth inhibition of human RXF 393 cells assessed as cell growth at 0.01 uM incubated for 48 hrs by sulforhodamine B assay relative to control; details: read-out: Activity
# SK-MEL-5 = experiment: Growth inhibition of human SK-MEL-5 cells assessed as cell growth at 100 uM incubated for 48 hrs by sulforhodamine B assay relative to control; details: read-out: Activity
# SNB-75 = experiment: Growth inhibition of human SNB-75 cells assessed as cell growth at 1 uM incubated for 48 hrs by sulforhodamine B assay relative to control; details: read-out: Activity
# M14 [10] = experiment: Growth inhibition of human M14 cells incubated for 48 hrs by sulforhodamine B assay
# Summary of the method: (§3)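 NCI60 panel at the NCI Developmental Therapeutics Program. Only compounds active in the 10 µM screen went to dose-response testing. GI50, the concentration giving 50% of maximal inhibition of proliferation, and TGI, the concentration giving total growth inhibition, were derived from the dose-response curves.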
# HCT-116 = experiment: Growth inhibition of human HCT-116 cells assessed as cell growth at 100 uM incubated for 48 hrs by sulforhodamine B assay relative to control; details: read-out: Activity
# MCF7 = experiment: Growth inhibition of human MCF7 cells assessed as cell growth at 0.1 uM incubated for 48 hrs by sulforhodamine B assay relative to control; details: read-out: Activity
# NCI-H226 = experiment: Growth inhibition of human NCI-H226 cells assessed as cell growth at 0.1 uM incubated for 48 hrs by sulforhodamine B assay relative to control; details: read-out: Activity
# K562 = experiment: Growth inhibition of human K562 cells assessed as cell growth at 0.1 uM incubated for 48 hrs by sulforhodamine B assay relative to control; details: read-out: Activity
# RPMI-8226 [11] = experiment: Growth inhibition of human RPMI-8226 cells assessed as cell growth at 1 uM incubated for 48 hrs by sulforhodamine B assay relative to control; details: read-out: Activity
# MOLT-4 [12] = experiment: Growth inhibition of human MOLT-4 cells assessed as cell growth at 1 uM incubated for 48 hrs by sulforhodamine B assay relative to control; details: read-out: Activity
# SR [13] = experiment: Growth inhibition of human SR cells assessed as cell growth at 0.1 uM incubated for 48 hrs by sulforhodamine B assay relative to control; details: read-out: Activity
# OVCAR-8 [14] = experiment: Growth inhibition of human OVCAR-8 cells assessed as cell growth at 100 uM incubated for 48 hrs by sulforhodamine B assay relative to control; details: read-out: Activity
# Hs-578T = experiment: Growth inhibition of human Hs-578T cells assessed as cell growth at 1 uM incubated for 48 hrs by sulforhodamine B assay relative to control; details: read-out: Activity
# 786-0 = experiment: Growth inhibition of human 786-0 cells assessed as cell growth at 0.1 uM incubated for 48 hrs by sulforhodamine B assay relative to control; details: read-out: Activity; summary of the method: as §1
# ACHN = experiment: Growth inhibition of human ACHN cells assessed as cell growth at 0.01 uM incubated for 48 hrs by sulforhodamine B assay relative to control; details: read-out: Activity
# SK-MEL-2 = experiment: Growth inhibition of human SK-MEL-2 cells incubated for 48 hrs by sulforhodamine B assay; summary of the method: as §2
# UACC-62 = experiment: Growth inhibition of human UACC-62 cells assessed as cell growth at 0.01 uM incubated for 48 hrs by sulforhodamine B assay relative to control; details: read-out: Activity
# MDA-MB-231 = experiment: Growth inhibition of human MDA-MB-231 cells incubated for 48 hrs by sulforhodamine B assay; details: for CC50: read-out: LC50 (the source's name); summary of the method: as §3
smiles,measurement,setting,value
Nc1c(C(=O)Nc2ccccc2)sc2nc3c(cc12)CN(Cc1ccccc1)CC3,growth at 1 µM,HOP-62,88%
same,growth at 0.1 µM,MOLT-4 [1],95%
same,growth at 1 µM,IGROV-1 [2],101%
same,growth at 1 µM,MDA-MB-435 [3],68%
same,growth at 0.01 µM,SW-620,98%
same,growth at 0.01 µM,HCT-15,102%
same,growth at 1 µM,M14 [4],91%
same,growth at 0.1 µM,OVCAR-4,91%
same,growth at 0.1 µM,IGROV-1 [5],98%
same,growth at 100 µM,SR [6],19%
same,growth at 100 µM,MDA-MB-435 [7],-6%
same,growth at 0.01 µM,RPMI-8226 [8],97%
same,growth at 0.1 µM,NCI-H522,87%
same,growth at 0.01 µM,CAKI-1,93%
same,growth at 0.01 µM,SN12C,94%
same,GI50,U-251,13.9 µM
same,LC50 (concentration killing 50% of cells),U-251,> 100 µM
same,TGI,U-251,> 100 µM
same,growth at 0.01 µM,OVCAR-8 [9],100%
same,growth at 0.01 µM,RXF 393,96%
same,growth at 100 µM,SK-MEL-5,16%
same,growth at 1 µM,SNB-75,64%
same,GI50,M14 [10],30.8 µM
same,LC50 (concentration killing 50% of cells),M14 [10],> 100 µM
same,TGI,M14 [10],> 100 µM
same,growth at 100 µM,HCT-116,17%
same,growth at 0.1 µM,MCF7,86%
same,growth at 0.1 µM,NCI-H226,96%
same,growth at 0.1 µM,K562,99%
same,growth at 1 µM,RPMI-8226 [11],93%
same,growth at 1 µM,MOLT-4 [12],97%
same,growth at 0.1 µM,SR [13],91%
same,growth at 100 µM,OVCAR-8 [14],18%
same,growth at 1 µM,Hs-578T,78%
same,growth at 0.1 µM,786-0,90%
same,growth at 0.01 µM,ACHN,101%
same,GI50,SK-MEL-2,20.3 µM
same,LC50,SK-MEL-2,> 100 µM
same,TGI,SK-MEL-2,> 100 µM
same,growth at 0.01 µM,UACC-62,95%
same,GI50,MDA-MB-231,5.81 µM
same,TGI,MDA-MB-231,> 100 µM
same,CC50,MDA-MB-231,> 100 µM
COc1cccc(NC(=O)c2sc3nc4c(cc3c2N)CN(Cc2ccccc2)CC4)c1,growth at 1 µM,HOP-62,74%
same,growth at 0.1 µM,MOLT-4 [1],104%
same,growth at 1 µM,IGROV-1 [2],90%
same,growth at 1 µM,MDA-MB-435 [3],4%
same,growth at 0.01 µM,SW-620,100%
same,growth at 0.01 µM,HCT-15,92%
same,growth at 1 µM,M14 [4],57%
same,growth at 0.1 µM,OVCAR-4,93%
same,growth at 0.1 µM,IGROV-1 [5],102%
same,growth at 100 µM,SR [6],-19%
same,growth at 100 µM,MDA-MB-435 [7],-74%
same,growth at 0.01 µM,RPMI-8226 [8],98%
same,growth at 0.1 µM,NCI-H522,95%
same,growth at 0.01 µM,CAKI-1,87%
same,growth at 0.01 µM,SN12C,95%
same,GI50,U-251,2.74 µM
same,LC50 (concentration killing 50% of cells),U-251,88.7 µM
same,TGI,U-251,19.2 µM
same,growth at 0.01 µM,OVCAR-8 [9],99%
same,growth at 0.01 µM,RXF 393,97%
same,growth at 100 µM,SK-MEL-5,-34%
same,growth at 1 µM,SNB-75,77%
same,GI50,M14 [10],12.7 µM
same,LC50 (concentration killing 50% of cells),M14 [10],> 100 µM
same,TGI,M14 [10],86.8 µM
same,growth at 100 µM,HCT-116,2%
same,growth at 0.1 µM,MCF7,87%
same,growth at 0.1 µM,NCI-H226,87%
same,growth at 0.1 µM,K562,101%
same,growth at 1 µM,RPMI-8226 [11],84%
same,growth at 1 µM,MOLT-4 [12],78%
same,growth at 0.1 µM,SR [13],99%
same,growth at 100 µM,OVCAR-8 [14],-2%
same,growth at 1 µM,Hs-578T,72%
same,growth at 0.1 µM,786-0,93%
same,growth at 0.01 µM,ACHN,97%
same,GI50,SK-MEL-2,10.3 µM
same,LC50,SK-MEL-2,> 100 µM
same,TGI,SK-MEL-2,44.5 µM
same,growth at 0.01 µM,UACC-62,94%
same,GI50,MDA-MB-231,11.4 µM
same,TGI,MDA-MB-231,75.3 µM
same,CC50,MDA-MB-231,> 100 µM
Cc1cc(C)c(NC(=O)c2sc3nc4c(cc3c2N)CN(Cc2ccccc2)CC4)c(C)c1,growth at 1 µM,HOP-62,81%
same,growth at 0.1 µM,MOLT-4 [1],98%
same,growth at 1 µM,IGROV-1 [2],85%
same,growth at 1 µM,MDA-MB-435 [3],20%
same,growth at 0.01 µM,SW-620,95%
same,growth at 0.01 µM,HCT-15,93%
same,growth at 1 µM,M14 [4],78%
same,growth at 0.1 µM,OVCAR-4,94%
same,growth at 0.1 µM,IGROV-1 [5],94%
same,growth at 100 µM,SR [6],-16%
same,growth at 100 µM,MDA-MB-435 [7],-58%
same,growth at 0.01 µM,RPMI-8226 [8],101%
same,growth at 0.1 µM,NCI-H522,97%
same,growth at 0.01 µM,CAKI-1,88%
same,growth at 0.01 µM,SN12C,104%
same,GI50,U-251,4.35 µM
same,LC50 (concentration killing 50% of cells),U-251,> 100 µM
same,TGI,U-251,24.2 µM
same,growth at 0.01 µM,OVCAR-8 [9],101%
same,growth at 0.01 µM,RXF 393,92%
same,growth at 100 µM,SK-MEL-5,-49%
same,growth at 1 µM,SNB-75,79%
same,GI50,M14 [10],2.89 µM
same,LC50 (concentration killing 50% of cells),M14 [10],> 100 µM
same,TGI,M14 [10],31.5 µM
same,growth at 100 µM,HCT-116,-64%
same,growth at 0.1 µM,MCF7,91%
same,growth at 0.1 µM,NCI-H226,93%
same,growth at 0.1 µM,K562,105%
same,growth at 1 µM,RPMI-8226 [11],87%
same,growth at 1 µM,MOLT-4 [12],96%
same,growth at 0.1 µM,SR [13],103%
same,growth at 100 µM,OVCAR-8 [14],14%
same,growth at 1 µM,Hs-578T,76%
same,growth at 0.1 µM,786-0,92%
same,growth at 0.01 µM,ACHN,97%
same,GI50,SK-MEL-2,5.59 µM
same,LC50,SK-MEL-2,> 100 µM
same,TGI,SK-MEL-2,> 100 µM
same,growth at 0.01 µM,UACC-62,101%
same,GI50,MDA-MB-231,5.75 µM
same,TGI,MDA-MB-231,58.9 µM
same,CC50,MDA-MB-231,> 100 µM
